Data taken from ChEMBL document CHEMBL1124192, “Cyclopentenylcytosine. A carbocyclic nucleoside with antitumor and antiviral properties” (J Med Chem, 1988).
Values after ≈ are worked out from the molar mass of the structure shown.

Legend:
Vaccinia virus [1] = test: Dose of compound required to inhibit the vaccinia lederle CA virus induced cytopathogenic effects; format: functional; details: Orthopoxvirus vaccinia; read-out: ID50 (the source's name)
Summary of the method: (§1)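 Southern Research CPE inhibition test in Vero host cells. Confluent monolayers in 96-well plates received drug (minimum seven concentrations, cytotoxic to noncytotoxic) plus virus at 32 CCID50 per 0.1 mL, in triplicate, with cell, virus and drug-cytotoxicity controls. Incubated at 37 °C, 2% CO2. CPE scored microscopically at 3–4 days. VR = 0.1 × sum of CE-grade differences from virus control, halved for partially cytotoxic wells.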

Vaccinia virus [2] = test: Degree of inhibition of virus-induced cytopathogenic effect and the degree of cytotoxicity produced by compound against vaccinia lederle CA virus; format: functional, Orthopoxvirus vaccinia; summary of the method: as §1

## Nc1ncnc2c1ncn2[C@@H]1O[C@H](CO)[C@@H](O)[C@@H]1O [VIDARABINE]
Vaccinia virus [1]
  IC50: 9.8 µg/mL (≈ 36.7 µM)
Vaccinia virus [2]
  Virus rating: 3.1
